# Experimental data of several laboratories.
# Lines come from different studies, so protocols differ.
# Cell line: HCT-116
# Effect on: cell growth or viability
Structure (SMILES),method,tested at,time,quantity,result
COc1ccc(NC(=O)c2c(Nc3ccccc3)sc(C#N)c2NC(=O)CNc2ccc([N+](=O)[O-])cc2)cc1,SRB,0.1 µM,48 h,viability,83.9%
COc1cc(CNC(=O)C[C@H](C)CCC=C(C)C)ccc1OCc1cn(-c2ccc(Cl)cc2)nn1,SRB,10 µM,,inhibition,41%
COc1ccc(C(=O)/C=C/c2cccc3ccccc23)cc1S(N)(=O)=O,SRB,,48 h,GI50,1.3 µM
Cc1nc2ccc(Cl)cc2c(=O)n1NC(=O)CCl,LDH,200 µg/mL,24 h,viability,89%
COc1ccc(C(=O)/C=C/c2cccc(Cl)c2Cl)cc1S(N)(=O)=O,SRB,,48 h,GI50,1.3 µM
COc1ccc(NC(=O)c2c(Nc3ccccc3)sc(C#N)c2NC(=O)CNc2ccc(OC)c(OC)c2)cc1,SRB,0.1 µM,48 h,viability,76%
COc1cc2c(OC)nc3c4cc5c(cc4cc(OCCCN4CCC(N6CCCCC6)CC4)c3c2cc1OC)OCO5,MTT,,72 h,GI50,5.7 µM
COc1ccc(NCC(=O)Nc2c(C#N)sc(Nc3ccccc3)c2C(=O)Nc2ccc(OC)cc2)cc1,SRB,1 µM,48 h,viability,70.2%
COc1cc2c(OC)nc3c4cc5c(cc4cc(OCCN(C)C)c3c2cc1OC)OCO5,MTT,,72 h,GI50,> 100 µM
COc1ccc(C(=O)/C=C/c2cccc(Br)c2)cc1S(N)(=O)=O,SRB,10 µM,,inhibition,199%
COc1cc(NCC(=O)Nn2c(C)nc3ccc(Cl)cc3c2=O)cc(OC)c1OC,LDH,200 µg/mL,24 h,viability,54.5%
COc1ccc(NC(=O)c2c(Nc3ccccc3)sc(C#N)c2NC(=O)CNc2ccc(Cl)cc2)cc1,SRB,10 µM,48 h,viability,48.6%
S=C([S][Au-][P+](CCCCCC[P+]([Au-][S]C(=S)n1cccn1)(c1ccccc1)c1ccccc1)(c1ccccc1)c1ccccc1)n1cccn1,,,,GI50,0.42 µM
COc1ccccc1/C=C/C(=O)c1ccc(OC)c(S(N)(=O)=O)c1,SRB,,48 h,GI50,2.5 µM
COc1cc2c(OC)nc3c4cc5c(cc4cc(OCCCN4CC=CC4)c3c2cc1OC)OCO5,MTT,,72 h,GI50,1.3 µM
COc1ccc(NC(=O)c2c(Nc3ccccc3)sc(C(=O)NN=Cc3ccc(OC)c(O)c3)c2NC(C)=O)cc1,SRB,10 nM,48 h,viability,83.7%
COc1ccc(C(=O)/C=C/c2ccc3ccccc3c2)cc1S(N)(=O)=O,SRB,,48 h,GI50,1.9 µM
COc1cc2c(OC)nc3c4cc5c(cc4cc(OCCCN4CCCC4)c3c2cc1OC)OCO5,MTT,,72 h,GI50,2.4 µM
COc1ccc(NC(=O)c2c(Nc3ccccc3)sc(C(=O)NN=Cc3ccc(Cl)cc3)c2NC(C)=O)cc1,SRB,10 nM,48 h,viability,95.1%
COc1ccc(C(=O)/C=C/c2ccc(Cl)c(Cl)c2)cc1S(N)(=O)=O,SRB,,48 h,GI50,1.2 µM
CNC(=O)c1cc(Oc2ccc(NC(=O)Nc3ccc(Cl)c(C(F)(F)F)c3)cc2)ccn1,SRB,1 µM,48 h,viability,46.6%
COc1cc(/C=N/n2c(C)nc3ccc(C)cc3c2=O)ccc1OCc1ccccc1,LDH,200 µg/mL,24 h,viability,74.5%
Cc1c(OCC(F)(F)F)ccnc1COc1ccc(NC(=O)Nc2cccc(C(F)(F)F)c2)cc1,MTT,,72 h,IC50,5.43 µM
CCc1ccc(/C=N/n2c(C)nc3ccc(C)cc3c2=O)s1,LDH,200 µg/mL,24 h,viability,86.5%
COc1ccc(C(=O)/C=C/c2ccc3c(c2)OCCO3)cc1S(N)(=O)=O,SRB,10 µM,,inhibition,57%
COc1ccc(NC(=O)c2c(Nc3ccccc3)sc(C(=O)NN=Cc3cc(OC)c(OC)c(OC)c3)c2NC(C)=O)cc1,SRB,0.1 µM,48 h,viability,86.1%
COc1ccc(C(=O)/C=C/c2ccccc2Br)cc1S(N)(=O)=O,SRB,10 µM,,inhibition,197%
CCN(CC)CCCOc1cc2cc3c(cc2c2nc(OC)c4cc(OC)c(OC)cc4c12)OCO3,MTT,,72 h,GI50,13 µM
